{
  "source": "paper PMC2921005",
  "about": "(Leukemia, 2010)",
  "experiment": "Phase I dose escalation trial: toxicities, DLT and MTD",
  "assay_type": "in vivo, human",
  "conditions": "for Any toxicity, Grade 3: n = number of events",
  "how_it_was_run": "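Oral twice-daily tablets of test compound were given for 14 or 21 days of each 28-day cycle. Dose levels were 400 mg ×14 d, 400 mg ×21 d, 600 mg ×14 d and 600 mg ×21 d. Every patient was assessed for DLT, with no intrapatient escalation and up to 6 cycles.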",
  "data": [
    {"smiles": "CNC(=O)c1cc(Oc2ccc(NC(=O)Nc3ccc(Cl)c(C(F)(F)F)c3)cc2)ccn1", "note": "[sorafenib]", "values": [
      {"measurement": "Alkaline phosphatase, Grade 3", "setting": "400 mg bid × 14d (cycles=6)", "result": "0 (0) n (%)"},
      {"measurement": "Any toxicity, Grade 4", "setting": "400 mg bid × 14d (cycles=6)", "result": "0 (0) n (%)"},
      {"measurement": "Bilirubin, Grade 4", "setting": "400 mg bid × 14d (cycles=6)", "result": "0 (0) n (%)"},
      {"measurement": "Edema (limb), Grade 3", "setting": "400 mg bid × 14d (cycles=6)", "result": "0 (0) n (%)"},
      {"measurement": "Fatigue, Grade 3", "setting": "400 mg bid × 14d (cycles=6)", "result": "1 (17) n (%)"},
      {"measurement": "Febrile neutropenia, Grade 3", "setting": "400 mg bid × 14d (cycles=6)", "result": "2 (33) n (%)"},
      {"measurement": "Fever (without neutropenia), Grade 3", "setting": "400 mg bid × 14d (cycles=6)", "result": "0 (0) n (%)"},
      {"measurement": "Hand-foot skin reaction, Grade 3", "setting": "400 mg bid × 14d (cycles=6)", "result": "0 (0) n (%)"},
      {"measurement": "Hypokalemia, Grade 3", "setting": "400 mg bid × 14d (cycles=6)", "result": "1 (17) n (%)"},
      {"measurement": "Hypophosphatemia, Grade 3", "setting": "400 mg bid × 14d (cycles=6)", "result": "0 (0) n (%)"},
      {"measurement": "Hypophosphatemia, Grade 4", "setting": "400 mg bid × 14d (cycles=6)", "result": "0 (0) n (%)"},
      {"measurement": "Muscle weakness, Grade 3", "setting": "400 mg bid × 14d (cycles=6)", "result": "0 (0) n (%)"},
      {"measurement": "Pain, Abdomen NOS, Grade 3", "setting": "400 mg bid × 14d (cycles=6)", "result": "0 (0) n (%)"},
      {"measurement": "Pain, Back, Grade 3", "setting": "400 mg bid × 14d (cycles=6)", "result": "0 (0) n (%)"},
      {"measurement": "Pain, Joint, Grade 3", "setting": "400 mg bid × 14d (cycles=6)", "result": "0 (0) n (%)"},
      {"measurement": "Any toxicity, Grade 3", "setting": "400 mg bid × 14d (cycles=6)", "result": "3 (50) n (%)"},
      {"measurement": "Alkaline phosphatase, Grade 3", "setting": "400 mg bid × 21d (cycles=21)", "result": "2 (10) n (%)"},
      {"measurement": "Any toxicity, Grade 4", "setting": "400 mg bid × 21d (cycles=21)", "result": "3 (14) n (%)"},
      {"measurement": "Bilirubin, Grade 4", "setting": "400 mg bid × 21d (cycles=21)", "result": "1 (5) n (%)"},
      {"measurement": "Edema (limb), Grade 3", "setting": "400 mg bid × 21d (cycles=21)", "result": "2 (10) n (%)"},
      {"measurement": "Fatigue, Grade 3", "setting": "400 mg bid × 21d (cycles=21)", "result": "4 (19) n (%)"},
      {"measurement": "Febrile neutropenia, Grade 3", "setting": "400 mg bid × 21d (cycles=21)", "result": "3 (14) n (%)"},
      {"measurement": "Fever (without neutropenia), Grade 3", "setting": "400 mg bid × 21d (cycles=21)", "result": "1 (5) n (%)"},
      {"measurement": "Hand-foot skin reaction, Grade 3", "setting": "400 mg bid × 21d (cycles=21)", "result": "1 (5) n (%)"},
      {"measurement": "Hypokalemia, Grade 3", "setting": "400 mg bid × 21d (cycles=21)", "result": "2 (10) n (%)"},
      {"measurement": "Hypophosphatemia, Grade 3", "setting": "400 mg bid × 21d (cycles=21)", "result": "1 (5) n (%)"},
      {"measurement": "Hypophosphatemia, Grade 4", "setting": "400 mg bid × 21d (cycles=21)", "result": "1 (5) n (%)"},
      {"measurement": "Muscle weakness, Grade 3", "setting": "400 mg bid × 21d (cycles=21)", "result": "2 (10) n (%)"},
      {"measurement": "Pain, Abdomen NOS, Grade 3", "setting": "400 mg bid × 21d (cycles=21)", "result": "1 (5) n (%)"},
      {"measurement": "Pain, Back, Grade 3", "setting": "400 mg bid × 21d (cycles=21)", "result": "0 (0) n (%)"},
      {"measurement": "Pain, Joint, Grade 3", "setting": "400 mg bid × 21d (cycles=21)", "result": "1 (5) n (%)"},
      {"measurement": "Any toxicity, Grade 3", "setting": "400 mg bid × 21d (cycles=21)", "result": "10 (48) n (%)"},
      {"measurement": "Dose limiting toxicities, patients", "setting": "600mg BID × 14 days, elevated transaminases (n=1), back pain (1)", "result": "2/3"},
      {"measurement": "Alkaline phosphatase, Grade 3", "setting": "600 mg bid × 14d (cycles=4)", "result": "0 (0) n (%)"},
      {"measurement": "Any toxicity, Grade 4", "setting": "600 mg bid × 14d (cycles=4)", "result": "1 (25) n (%)"},
      {"measurement": "Bilirubin, Grade 4", "setting": "600 mg bid × 14d (cycles=4)", "result": "1 (25) n (%)"},
      {"measurement": "Edema (limb), Grade 3", "setting": "600 mg bid × 14d (cycles=4)", "result": "0 (0) n (%)"},
      {"measurement": "Fatigue, Grade 3", "setting": "600 mg bid × 14d (cycles=4)", "result": "0 (0) n (%)"},
      {"measurement": "Febrile neutropenia, Grade 3", "setting": "600 mg bid × 14d (cycles=4)", "result": "2 (50) n (%)"},
      {"measurement": "Fever (without neutropenia), Grade 3", "setting": "600 mg bid × 14d (cycles=4)", "result": "0 (0) n (%)"},
      {"measurement": "Hand-foot skin reaction, Grade 3", "setting": "600 mg bid × 14d (cycles=4)", "result": "0 (0) n (%)"},
      {"measurement": "Hypokalemia, Grade 3", "setting": "600 mg bid × 14d (cycles=4)", "result": "0 (0) n (%)"},
      {"measurement": "Hypophosphatemia, Grade 3", "setting": "600 mg bid × 14d (cycles=4)", "result": "0 (0) n (%)"},
      {"measurement": "Hypophosphatemia, Grade 4", "setting": "600 mg bid × 14d (cycles=4)", "result": "0 (0) n (%)"},
      {"measurement": "Muscle weakness, Grade 3", "setting": "600 mg bid × 14d (cycles=4)", "result": "0 (0) n (%)"},
      {"measurement": "Pain, Abdomen NOS, Grade 3", "setting": "600 mg bid × 14d (cycles=4)", "result": "0 (0) n (%)"},
      {"measurement": "Pain, Back, Grade 3", "setting": "600 mg bid × 14d (cycles=4)", "result": "1 (25) n (%)"},
      {"measurement": "Pain, Joint, Grade 3", "setting": "600 mg bid × 14d (cycles=4)", "result": "0 (0) n (%)"},
      {"measurement": "Any toxicity, Grade 3", "setting": "600 mg bid × 14d (cycles=4)", "result": "4 (100) n (%)"}
    ]}
  ]
}
